Measured values reported in ChEMBL document CHEMBL3243953, “5-Aryl-1,5-dihydro-2H-1,4-benzodiazepin-2-one derivatives as antianxiety agents” (J Med Chem, 1977).

Columns and labels:
[1] = Acute toxicity in po dosed mouse; format: organism-based; conditions: in vivo
In short: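 Mice dosed orally; acute toxicity expressed as LD50 (mg/kg), calculated by the Bliss method.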

Mus musculus [2] = experiment: Muscle relaxant activity in po dosed mouse assessed as muscle relaxation by rotarod test; format: functional
In short: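 Rotarod performance test in mice after oral dosing, used as a measure of muscle relaxant activity; result expressed as ED50 (mg/kg).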

Mus musculus [3] = experiment: Anticonvulsant activity in po dosed mouse by maximal electroshock test; format: functional
In short: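 Maximal electroshock test in mice after oral dosing, used as a measure of anticonvulsant activity; ED50 (mg/kg) reported.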

Mus musculus [4] = experiment: Anticonvulsant activity in po dosed mouse assessed as inhibition of pentylene-tetrazole-induced convulsion; format: functional
In short: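 Antagonism of pentylenetetrazole-induced convulsions in orally dosed mice, used as a measure of tranquilizing activity; ED50 (mg/kg) reported.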

| SMILES | LD50 [1] [mg/kg] | ED50 (Mus musculus [2]) [mg/kg] | ED50 (Mus musculus [3]) [mg/kg] | ED50 (Mus musculus [4]) [mg/kg] |
| --- | --- | --- | --- | --- |
| CC(=O)OC1(c2ccccc2)c2cc([N+](=O)[O-])ccc2NC(=O)CN1[N+](=O)[O-] (stereo unspecified) | > 1000 | > 100 | > 100 | 58 |
| COC1(c2ccccc2)c2cc(Cl)ccc2NC(=O)CN1[N+](=O)[O-] (stereo unspecified) | > 1000 | > 100 | > 100 | > 100 |
| COC1(c2ccccc2)c2cc([N+](=O)[O-])ccc2NC(=O)CN1[N+](=O)[O-] (stereo unspecified) | > 1000 | > 100 | > 100 | 13 |
| COC1(c2ccccc2)N=CC(=O)N(C)c2ccc(Cl)cc21 (stereo unspecified) | > 1000 | 27.5 | 53 | 0.7 |
| COC1(c2ccccc2)N=CC(=O)N(C)c2ccc([N+](=O)[O-])cc21 (stereo unspecified) | 750 | 5.2 | 76 | 0.7 |
| COC1(c2ccccc2)c2cc(Cl)ccc2N(C)C(=O)CN1[N+](=O)[O-] (stereo unspecified) | > 1000 | > 100 | > 100 | > 100 |
| COC1(c2ccccc2)N=CC(=O)Nc2ccc(Cl)cc21 (stereo unspecified) | > 1000 | 28.1 | > 100 | 1.6 |
| COC1(c2ccccc2)N=CC(=O)Nc2ccc([N+](=O)[O-])cc21 (stereo unspecified) | > 1000 | 19.1 | > 100 | 1.4 |
| O=C1Nc2ccc(Cl)cc2C(c2ccccc2)=NC1OCCO (stereo unspecified) | > 1000 | > 100 | > 100 | 36 |
| O=C1Nc2ccc([N+](=O)[O-])cc2C(c2ccccc2)=NC1OCCO (stereo unspecified) | > 1000 | > 100 | > 100 | 9.2 |
| O=C1Nc2ccc(Cl)cc2C(c2ccccc2)=NC1OCCCl (stereo unspecified) | > 1000 | > 100 | > 100 | 13 |
| O=C1Nc2ccc([N+](=O)[O-])cc2C(c2ccccc2)=NC1OCCCl (stereo unspecified) | > 1000 | > 100 | > 100 | 9.2 |
| O=C1Nc2ccc(Cl)cc2C(c2ccccc2)=NC1NO (stereo unspecified) | > 1000 | > 100 | > 100 | 32 |
| N#CC1N=C(c2ccccc2)c2cc(Cl)ccc2NC1=O (stereo unspecified) | > 1000 | > 100 | > 100 | 14 |
| N#CC1N=C(c2ccccc2)c2cc([N+](=O)[O-])ccc2NC1=O (stereo unspecified) | > 1000 | > 100 | > 100 | > 100 |
| NC1N=C(c2ccccc2)c2cc(Cl)ccc2NC1=O (stereo unspecified) | > 1000 | > 100 | > 100 | 85 |
| CNC1=NC(c2ccccc2)c2cc([N+](=O)[O-])ccc2N(C)C1=O (stereo unspecified) | > 1000 | > 100 | > 100 | > 100 |
| CN1C(=O)CN=C(c2ccccc2)c2cc(Cl)ccc21 [DIAZEPAM] |  | 14.4 | 62.2 | 1.2 |
